We go through one molecule from ChEMBL document CHEMBL1151472, “In vitro interactions between tacrolimus and azoles against Candida albicans determined by different methods” (2008).

Type in all cases: functional
In assay [1] the test system is Candida albicans. Description: Antimicrobial activity against azole-resistant Candida albicans isolate CA10 assessed as growth at 0.125 ug/ml co-treated with 0.004 ug/ml calcineurin signaling inhibitor tacrolimus after 48 hrs by microdilution checkboard technique relative to control. Set-up: scale not given: the % may be the effect or the level left. The method in brief:
(§1)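 Checkerboard microdilution in MOPS-buffered RPMI 1640 (pH 7.0, 2% dextrose). Final ranges: azole 0.125–128 μg/ml (FLC) or 0.008–8 μg/ml (ITR, VRC), tacrolimus 0.002–0.125 μg/ml; solvent 1% in single-drug wells. Inoculum 2.5 × 10^3 CFU/ml, 35°C, 48 h. Growth % = background-subtracted OD492 of each well / drug-free well. Triplicate on different days.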

Assay [2] has as its system Candida albicans. Description: Antimicrobial activity against azole-resistant Candida albicans isolate CA10 assessed as growth at 128 ug/ml after 48 hrs by microdilution checkerboard technique relative to control. In outline: as §1
A general note: Broth dilution looks for growth in wells or tubes with falling amounts of substance.

Assay [3] concerns Candida albicans. Put plainly: Antimicrobial activity against azole-resistant Candida albicans isolate CA10 assessed as growth at 4 ug/ml cotreated with 0.004 ug/ml calcineurin signaling inhibitor tacrolimus after 48 hrs by microdilution checkerboard technique relative to control. Further details: scale not given: the % may be the effect or the level left. The method in brief: (§2)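 CA10 in RPMI 1640 with 2% dextrose and 0.165 M MOPS, pH 7.0. Checkerboard used twofold dilutions, with azole alone in row H and the drug-free growth control in well H1. Final inoculum was 2.5 × 10^3 CFU/ml, incubated 35°C for 48 h, with OD read at 492 nm. Growth % = background-subtracted well OD / drug-free well OD. Run in triplicate on different days.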

Assay [4] has as its system Candida albicans. Description: Antimicrobial activity against azole-resistant Candida albicans isolate CA10 assessed as growth at 16 ug/ml cotreated with 0.008 ug/ml calcineurin signaling inhibitor tacrolimus after 48 hrs by microdilution checkerboard technique relative to control. Set-up: scale not given: the % may be the effect or the level left. In outline:
as §1

The test system of assay [5] is Candida albicans. Put plainly: Antimicrobial activity against azole-resistant Candida albicans isolate CA10 assessed as growth at 128 ug/ml co-treated with 0.063 ug/ml calcineurin signaling inhibitor tacrolimus after 48 hrs by microdilution checkboard technique relative to control. Set-up: scale not given: the % may be the effect or the level left. The method in brief: as §1

The subject of assay [6] is Candida albicans. Description: Antimicrobial activity against azole-resistant Candida albicans isolate CA10 assessed as growth at 2 ug/ml cotreated with 0.063 ug/ml calcineurin signaling inhibitor tacrolimus after 48 hrs by microdilution checkerboard technique relative to control. Set-up: scale not given: the % may be the effect or the level left. The method in brief: as §1

The subject of assay [7] is Candida albicans. Description: Antimicrobial activity against azole-resistant Candida albicans isolate CA10 assessed as growth at 0.5 ug/ml after 48 hrs by microdilution checkerboard technique relative to control. In outline:
as §1

Assay [8] has as its system Candida albicans. Put plainly: Antimicrobial activity against azole-susceptible Candida albicans isolate CA8 after 48 hrs by broth microdilution method. To be noted: isolate CA8, 48 h. In outline: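 CLSI M27-A2 broth microdilution was run in RPMI 1640 (pH 7.0, 2% dextrose, 0.165 M MOPS). Inoculum was 2.5 × 10^3 CFU/ml, incubated 35°C for 48 h without shaking. Plates were read visually (0–5 scale) and at OD 492 nm. MIC80 = lowest concentration giving an 80% absorbance decrease vs drug-free control. Triplicate.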

Assay [9] has as its system Candida albicans. Put plainly: Antimicrobial activity against azole-susceptible Candida albicans isolate CA14 co-treated with calcineurin signaling inhibitor tacrolimus after 48 hrs by microdilution checkerboard technique. To be noted: isolate CA14, 48 h. In outline: (§3)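 Checkerboard microdilution in MOPS-buffered RPMI 1640 (pH 7.0, 2% dextrose) with 2.5 × 10^3 CFU/ml for 48 h at 35°C. Final FK506 was 0.002–0.125 μg/ml. Azole finals were FLC 0.125–128 μg/ml, and ITR and VRC 0.008–8 μg/ml. MIC80 is an 80% OD492 decrease vs drug-free control. Interaction was scored by FICI (synergy ≤0.5, antagonism >4) and by ΔE from triplicates.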

Assay [10] relates to Candida albicans. Description: Antimicrobial activity against azole-resistant Candida albicans isolate CA10 assessed as growth at 8 ug/ml cotreated with 0.031 ug/ml calcineurin signaling inhibitor tacrolimus after 48 hrs by microdilution checkerboard technique relative to control. Further details: scale not given: the % may be the effect or the level left. The method in brief: (§4)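 Checkerboard microdilution in RPMI 1640 (pH 7.0, 2% dextrose, 0.165 M MOPS). Azole dilutions run along columns and FK506 along rows, at 4× final concentration. Final inoculum 2.5 × 10^3 CFU/ml from Sabouraud-subcultured cells. Incubated 35°C for 48 h; OD read at 492 nm. Background from microorganism-free plates subtracted. Growth % = well OD / drug-free well OD. Triplicate on different days, values averaged.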

Assay [11] deals with Candida albicans. Description: Antimicrobial activity against azole-resistant Candida albicans isolate CA10 assessed as growth at 4 ug/ml cotreated with 0.063 ug/ml calcineurin signaling inhibitor Tacrolimus after 48 hrs by microdilution checkboard technique relative to control. Further details: scale not given: the % may be the effect or the level left. In outline: as §2

Assay [12] relates to Candida albicans. Put plainly: Antimicrobial activity against azole-resistant Candida albicans isolate CA10 assessed as growth at 64 ug/ml co-treated with 0.016 ug/ml calcineurin signaling inhibitor tacrolimus after 48 hrs by microdilution checkboard technique relative to control. Further details: scale not given: the % may be the effect or the level left. The method in brief:
as §2

Assay [13] concerns Candida albicans. Description: Antimicrobial activity against azole-resistant Candida albicans isolate CA10 assessed as growth at 2 ug/ml cotreated with 0.008 ug/ml calcineurin signaling inhibitor Tacrolimus after 48 hrs by microdilution checkboard technique relative to control. Further details: scale not given: the % may be the effect or the level left. The method in brief:
as §1

Assay [14] relates to Candida albicans. Put plainly: Antimicrobial activity against azole-resistant Candida albicans isolate CA10 assessed as growth at 128 ug/ml cotreated with 0.125 ug/ml calcineurin signaling inhibitor Tacrolimus after 48 hrs by microdilution checkboard technique relative to control. Further details: scale not given: the % may be the effect or the level left. The method in brief:
as §1

For assay [15], the system named is Candida albicans. Description: Antimicrobial activity against azole-resistant Candida albicans isolate CA10 assessed as growth at 128 ug/ml co-treated with 0.031 ug/ml calcineurin signaling inhibitor tacrolimus after 48 hrs by microdilution checkboard technique relative to control. Set-up: scale not given: the % may be the effect or the level left. In outline:
as §4

Assay [16] deals with Candida albicans. Put plainly: Antimicrobial activity against azole-resistant Candida albicans isolate CA10 assessed as growth at 16 ug/ml after 48 hrs by microdilution checkerboard technique relative to control. In outline: as §1
In assay [17] the test system is Candida albicans. Description: Antimicrobial activity against azole-resistant Candida albicans isolate CA10 assessed as growth at 4 ug/ml after 48 hrs by microdilution checkerboard technique relative to control. In outline: as §2
The test system of assay [18] is Candida albicans. Description: Antimicrobial activity against azole-resistant Candida albicans isolate CA10 assessed as growth at 16 ug/ml co-treated with 0.016 ug/ml calcineurin signaling inhibitor tacrolimus after 48 hrs by microdilution checkboard technique relative to control. Further details: scale not given: the % may be the effect or the level left. In outline:
as §1

The subject of assay [19] is Candida albicans. Put plainly: Antimicrobial activity against azole-resistant Candida albicans isolate CA10 after 48 hrs by broth microdilution method. To be noted: isolate CA10, 48 h. In outline: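 Broth microdilution per CLSI M27-A2 in RPMI 1640 (pH 7.0, 2% dextrose, 0.165 M MOPS), final inoculum 2.5 × 10^3 CFU/ml; 35°C without shaking for 48 h. Read visually (0–5 scale) and by OD 492 nm; MIC80 = lowest concentration giving 80% drop in absorbance versus drug-free control. Triplicate.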

Assay [20] deals with Candida albicans. Put plainly: Antimicrobial activity against azole-resistant Candida albicans isolate CA10 assessed as growth at 2 ug/ml cotreated with 0.125 ug/ml calcineurin signaling inhibitor tacrolimus after 48 hrs by microdilution checkerboard technique relative to control. Set-up: scale not given: the % may be the effect or the level left. In outline: as §1
The test system of assay [21] is Candida albicans. Put plainly: Antimicrobial activity against azole-susceptible Candida albicans isolate CA8 co-treated with calcineurin signaling inhibitor tacrolimus after 48 hrs by microdilution checkerboard technique. To be noted: isolate CA8, 48 h. In outline: as §3
Assay [22] relates to Candida albicans. Description: Antimicrobial activity against azole-resistant Candida albicans isolate CA10 assessed as growth at 0.125 ug/ml co-treated with 0.031 ug/ml calcineurin signaling inhibitor tacrolimus after 48 hrs by microdilution checkboard technique relative to control. Set-up: scale not given: the % may be the effect or the level left. The method in brief: as §4

Values after ≈ are worked out from the molar mass of the structure shown.

Turning to `OC(Cn1cncn1)(Cn1cncn1)c1ccc(F)cc1F` [FLUCONAZOLE], the Activity in assay [1] came to 67%; in [2] it was 48%; in assay [3], 46%; in [4] it was 24%; in assay [5] it was 5%; in assay [6], 13%. For the same molecule, the Activity was 53% in assay [7]; 18% in [10]; 13% in assay [11]; 16% in [12]; 22% in assay [13]; 0% in assay [14]. For the same molecule, the Activity in assay [15] is listed as 14%; in [16] it was 50%; in assay [17], 53%; in assay [18], 19%; in assay [20], 12%; in [22], 36%. Also, the MIC – broadly, the lowest concentration found to suppress growth – came out at 0.25 µg/mL (≈ 0.816 µM) in assay [8], 0.25 µg/mL in assay [9], 256 µg/mL (≈ 836 µM) in assay [19] and 66 µg/mL in assay [21].
